The source made the active and inactive calls. The rule behind the calls is not given here.
Experiments:
[1] = target: T1, Delta-aminolevulinic acid dehydratase, chloroplastic (Pisum sativum, UniProt P30124); test: Inhibition of Pisum sativum PBGS using 5-ALA as substrate; set-up: species or system Lathyrus oleraceus
T1 sequence (P30124 whole entry): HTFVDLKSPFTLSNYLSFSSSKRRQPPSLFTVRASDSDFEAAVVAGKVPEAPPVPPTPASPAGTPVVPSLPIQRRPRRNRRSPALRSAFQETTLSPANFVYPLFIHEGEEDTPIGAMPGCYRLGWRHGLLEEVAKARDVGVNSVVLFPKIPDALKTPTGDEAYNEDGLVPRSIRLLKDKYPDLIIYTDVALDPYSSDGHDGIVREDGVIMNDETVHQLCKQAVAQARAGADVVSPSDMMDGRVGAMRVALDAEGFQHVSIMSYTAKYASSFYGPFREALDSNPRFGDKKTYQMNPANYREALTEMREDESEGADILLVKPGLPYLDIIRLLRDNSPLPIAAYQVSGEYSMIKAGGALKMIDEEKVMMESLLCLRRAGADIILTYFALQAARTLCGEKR
Summary of the method: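 Pea (P. sativum) PBGS at 300 nM subunit in 100 mM BTP-HCl pH 8.5 with 1 mM MgCl2, 5 mM DTT and 0.2 mM 5-ALA, 15 min at 36 °C. Porphobilinogen detected with Ehrlich's reagent. Activity normalized to 6.7% DMSO control as 100%. IC50 from variable-slope normalized-response fit.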

[2] = target: T2, Delta-aminolevulinic acid dehydratase (Wolbachia sp. subsp. Brugia malayi (strain TRS), UniProt Q5GSR3); test: Inhibition of C-terminal His-tagged Wolbachia PBGS using 5-ALA as substrate
T2 sequence (Q5GSR3 whole entry): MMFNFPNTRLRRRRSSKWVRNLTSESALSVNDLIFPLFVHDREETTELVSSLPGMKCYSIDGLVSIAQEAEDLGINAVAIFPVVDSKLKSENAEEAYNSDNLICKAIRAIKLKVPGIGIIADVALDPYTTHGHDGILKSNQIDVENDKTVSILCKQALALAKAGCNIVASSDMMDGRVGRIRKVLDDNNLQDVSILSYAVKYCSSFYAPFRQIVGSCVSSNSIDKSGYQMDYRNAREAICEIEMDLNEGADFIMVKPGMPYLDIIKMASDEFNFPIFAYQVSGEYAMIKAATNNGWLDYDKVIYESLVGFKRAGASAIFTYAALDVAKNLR

[3] = target: T3, Delta-aminolevulinic acid dehydratase (Escherichia coli (strain K12)) (UniProt P0ACB2); test: Stimulation of Escherichia coli recombinant PBGS using 5-ALA as substrate at […]
T3 sequence (whole entry): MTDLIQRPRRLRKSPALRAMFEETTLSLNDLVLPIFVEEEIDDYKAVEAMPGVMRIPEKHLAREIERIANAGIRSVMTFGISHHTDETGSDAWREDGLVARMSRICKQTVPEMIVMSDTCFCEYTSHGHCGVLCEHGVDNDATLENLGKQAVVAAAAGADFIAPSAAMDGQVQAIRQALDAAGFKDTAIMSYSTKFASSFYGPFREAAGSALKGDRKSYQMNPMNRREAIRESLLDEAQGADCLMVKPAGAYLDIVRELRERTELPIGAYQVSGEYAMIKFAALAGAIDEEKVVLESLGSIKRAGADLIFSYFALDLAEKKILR

[4] = target: T3, Delta-aminolevulinic acid dehydratase (Escherichia coli (strain K12)); test: Inhibition of Escherichia coli recombinant PBGS using 5-ALA as substrate at […]
[5] = target: Delta-aminolevulinic acid dehydratase (Yersinia enterocolitica W22703) (UniProt F4MUJ9); test: Stimulation of Yersinia enterocolitica recombinant PBGS expressed in Escherichia coli using 5-ALA as substrate at […]
[6] = target: Delta-aminolevulinic acid dehydratase (Yersinia enterocolitica W22703) (UniProt F4MUJ9); test: Inhibition of Yersinia enterocolitica recombinant PBGS expressed in Escherichia coli using 5-ALA as substrate at […]
[7] = target: Delta-aminolevulinic acid dehydratase (Pseudomonas aeruginosa (strain ATCC 15692 / PAO1 / 1C / PRS 101 / LMG12228)) (UniProt Q59643); test: Stimulation of Pseudomonas aeruginosa PAO1 recombinant PBGS using 5-ALA as substrate at […]
[8] = target: Delta-aminolevulinic acid dehydratase (Pseudomonas aeruginosa (strain ATCC 15692 / PAO1 / 1C / PRS 101 / LMG12228)) (UniProt Q59643); test: Inhibition of Pseudomonas aeruginosa PAO1 recombinant PBGS using 5-ALA as substrate at […]
Toxoplasma gondii [9] = test: Stimulation of Toxoplasma gondii recombinant PBGS using 5-ALA as substrate at […]
Toxoplasma gondii [10] = test: Inhibition of Toxoplasma gondii recombinant PBGS using 5-ALA as substrate at […]
[11] = target: T4, Delta-aminolevulinic acid dehydratase (Drosophila melanogaster, UniProt Q9VTV9); test: Inhibition of Drosophila melanogaster recombinant PBGS using 5-ALA as substrate
T4 sequence (Q9VTV9 whole entry): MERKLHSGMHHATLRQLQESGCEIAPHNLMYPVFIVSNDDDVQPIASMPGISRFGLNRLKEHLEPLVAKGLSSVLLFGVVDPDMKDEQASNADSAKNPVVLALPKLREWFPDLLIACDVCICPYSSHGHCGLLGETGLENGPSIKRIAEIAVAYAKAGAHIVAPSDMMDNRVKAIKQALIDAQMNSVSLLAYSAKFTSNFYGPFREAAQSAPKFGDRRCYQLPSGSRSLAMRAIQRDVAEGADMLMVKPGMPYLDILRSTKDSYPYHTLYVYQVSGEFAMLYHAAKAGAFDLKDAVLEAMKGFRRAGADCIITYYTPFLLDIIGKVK

[12] = target: T5, Delta-aminolevulinic acid dehydratase (Homo sapiens, UniProt P13716); test: Inhibition of human PBGS using 5-ALA as substrate
T5 sequence (P13716 whole entry): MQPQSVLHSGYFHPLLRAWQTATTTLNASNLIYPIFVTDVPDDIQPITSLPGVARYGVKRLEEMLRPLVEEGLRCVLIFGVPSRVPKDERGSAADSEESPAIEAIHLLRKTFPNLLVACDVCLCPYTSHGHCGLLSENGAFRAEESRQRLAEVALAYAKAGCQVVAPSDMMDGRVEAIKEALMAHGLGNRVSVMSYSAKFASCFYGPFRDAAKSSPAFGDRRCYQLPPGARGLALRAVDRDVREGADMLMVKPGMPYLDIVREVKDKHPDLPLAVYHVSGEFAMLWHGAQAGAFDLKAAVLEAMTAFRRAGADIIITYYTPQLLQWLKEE

[13] = target: Delta-aminolevulinic acid dehydratase (Pseudomonas aeruginosa (strain ATCC 15692 / PAO1 / 1C / PRS 101 / LMG12228), UniProt Q59643); test: Inhibition of Pseudomonas aeruginosa PAO1 recombinant PBGS using 5-ALA as substrate
Summary of the method: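 Turnover kept at or below 30%. Porphobilinogen measured with Ehrlich's reagent. IC50 by variable-slope fit of activity normalized to DMSO control.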

Delta-aminolevulinic acid dehydratase (Yersinia enterocolitica W22703), sequence (F4MUJ9 as listed by the source): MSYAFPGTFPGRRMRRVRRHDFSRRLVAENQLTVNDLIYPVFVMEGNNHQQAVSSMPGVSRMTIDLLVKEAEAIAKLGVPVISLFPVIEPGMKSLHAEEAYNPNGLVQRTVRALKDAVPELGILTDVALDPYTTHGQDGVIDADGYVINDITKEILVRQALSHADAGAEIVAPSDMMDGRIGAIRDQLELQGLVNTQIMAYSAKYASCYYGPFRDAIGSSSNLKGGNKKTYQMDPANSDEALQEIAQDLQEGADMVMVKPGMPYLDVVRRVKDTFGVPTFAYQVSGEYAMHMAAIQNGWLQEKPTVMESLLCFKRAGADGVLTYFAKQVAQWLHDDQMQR
Delta-aminolevulinic acid dehydratase (Pseudomonas aeruginosa (strain ATCC 15692 / PAO1 / 1C / PRS 101 / LMG12228)), sequence (Q59643 whole entry): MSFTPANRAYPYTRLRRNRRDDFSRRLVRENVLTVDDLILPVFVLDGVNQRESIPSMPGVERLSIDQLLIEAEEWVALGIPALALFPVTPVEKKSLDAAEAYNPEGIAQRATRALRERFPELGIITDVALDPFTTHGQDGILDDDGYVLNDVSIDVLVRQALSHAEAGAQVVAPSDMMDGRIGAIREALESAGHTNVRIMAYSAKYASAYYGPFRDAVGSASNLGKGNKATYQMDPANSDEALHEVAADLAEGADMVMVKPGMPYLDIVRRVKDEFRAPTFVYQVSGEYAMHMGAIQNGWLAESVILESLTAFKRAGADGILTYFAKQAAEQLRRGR
Delta-aminolevulinic acid dehydratase (Pseudomonas aeruginosa (strain ATCC 15692 / PAO1 / 1C / PRS 101 / LMG12228), UniProt Q59643), sequence (Q59643 whole entry): as above

SMILES	IC50 [1] [µM]	IC50 [2] [µM]	Smax [3] [%]	inhibition [4]	Smax [5] [%]	inhibition [6]	Smax [7] [%]	inhibition [8]	Smax (Toxoplasma gondii [9]) [%]	inhibition (Toxoplasma gondii [10])	IC50 [11] [µM]	IC50 [12] [µM]	IC50 [13] [µM]
Cc1cccc(Cn2cnc3cc(C(=O)O)ccc32)c1	95.9	134	100	inactive	100	inactive	100	inactive	100	inactive	371	222	
O=C(O)c1ccc2[nH]c(CCNC(=O)c3cccs3)nc2c1	114	500	100	inactive	100	inactive	100	inactive	100	inactive	448		
Cn1cnc2cc(C(=O)O)ccc21	257		100	inactive	100	inactive	100	inactive	100	inactive	> 1000		
O=C(O)c1ccc2c(c1)ncn2Cc1cccc(C(F)(F)F)c1	18.5	13	100	inactive	100	inactive	100	inactive	100	inactive	340	197	94
COc1cccc(Cn2cnc3cc(C(=O)O)ccc32)c1	155	205	100	inactive	100	inactive	100	inactive	100	inactive	370	156	
O=C(O)c1ccc2c(c1)ncn2Cc1ccc(C(F)(F)F)cc1	43.1	87.7	100	inactive	100	inactive	100	inactive	100	inactive	620	173	
